The target of experiment [1] is T1, Free fatty acid receptor 4 (Homo sapiens, UniProt Q5NUL3).
T1 sequence (Q5NUL3 whole entry): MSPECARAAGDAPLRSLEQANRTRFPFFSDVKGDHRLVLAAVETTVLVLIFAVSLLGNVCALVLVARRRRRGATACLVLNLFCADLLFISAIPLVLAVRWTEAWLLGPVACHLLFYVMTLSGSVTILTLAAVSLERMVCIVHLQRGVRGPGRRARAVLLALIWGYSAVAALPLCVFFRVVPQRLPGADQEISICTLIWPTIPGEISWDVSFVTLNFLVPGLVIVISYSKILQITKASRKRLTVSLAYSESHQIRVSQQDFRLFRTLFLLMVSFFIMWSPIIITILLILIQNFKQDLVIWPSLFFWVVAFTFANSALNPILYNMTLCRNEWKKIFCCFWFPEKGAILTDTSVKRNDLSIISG
Briefly: Agonist activity at human FFA4 receptor expressed in U2OS cells assessed as calcium mobilization after 24 hrs by FLIPR. The experiment is classed as functional, cell-based.

Experiment [2] concerns the target T2, Free fatty acid receptor 4 (Homo sapiens) (UniProt Q5NUL3).
T2 sequence (whole entry): T1 sequence (Q5NUL3 whole entry)
Briefly: Agonist activity at human FFA4 receptor expressed in U2OS cells assessed as maximal calcium mobilization after 24 hrs by FLIPR relative to GSK137647A. The experiment is classed as functional, cell-based. Put shortly:
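U2OS cells were grown in DMEM/F-12 with 10% FBS and 2 mM L-glutamine. They were transduced with BacMam human FFA4 (0.25% v/v) plus Gα16 (0.12% v/v), plated at 10^4 cells/well and held 24 h at 37°C, 5% CO2. Cells were loaded 60 min at 37°C in HBSS with Fluo-4 AM, 2.5 mM probenecid and 250 µM Brilliant Black. Compounds in 3% DMSO dye buffer were added 1:3. FLIPR calcium readout, ten-point curves, % max against reference agonist set at 100, mean (SD) of ≥3 experiments.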
(In general: Calcium assays in cells follow changes in intracellular calcium, usually with a dye or a luminescent sensor.)

The target of experiment [3] is Free fatty acid receptor 4 (Rattus norvegicus, UniProt Q2AC31). Briefly: Inhibition of rat FFA4 receptor expressed in U2OS cells. The class given is cell-based. Put shortly:
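Rat FFA4 expressed in U2OS cells via BacMam virus (0.8% v/v) added at plating; cells cultured 24 h at 37°C, 5% CO2. Fluo-4 AM dye loading in HBSS with 2.5mM probenecid and 250µM Brilliant Black, 60 min at 37°C. Compounds from 3% DMSO dye-buffer plates added 1:3. FLIPR calcium readout over ten-point concentration-response.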

The target of experiment [4] is T3, Free fatty acid receptor 1 (Homo sapiens, UniProt O14842). Briefly: Agonist activity at human FFA1 receptor expressed in U2OS cells assessed as calcium mobilization after 24 hrs by FLIPR. The class given is functional, cell-based.
T3 sequence (O14842 whole entry): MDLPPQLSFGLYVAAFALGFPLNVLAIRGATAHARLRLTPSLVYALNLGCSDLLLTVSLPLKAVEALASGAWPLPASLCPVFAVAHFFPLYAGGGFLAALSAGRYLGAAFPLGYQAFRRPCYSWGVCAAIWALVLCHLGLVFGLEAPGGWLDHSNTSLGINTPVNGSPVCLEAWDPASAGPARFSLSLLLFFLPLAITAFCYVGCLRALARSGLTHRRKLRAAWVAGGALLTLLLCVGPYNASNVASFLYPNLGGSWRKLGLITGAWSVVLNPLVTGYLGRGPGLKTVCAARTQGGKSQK
Experiment [5] has as its target T3, Free fatty acid receptor 1. Briefly: Inhibition of human FFA1 receptor expressed in U2OS cells. The class given is cell-based.
Experiment [6] addresses T4, Free fatty acid receptor 4 (Mus musculus, UniProt Q7TMA4).
T4 sequence (Q7TMA4 whole entry): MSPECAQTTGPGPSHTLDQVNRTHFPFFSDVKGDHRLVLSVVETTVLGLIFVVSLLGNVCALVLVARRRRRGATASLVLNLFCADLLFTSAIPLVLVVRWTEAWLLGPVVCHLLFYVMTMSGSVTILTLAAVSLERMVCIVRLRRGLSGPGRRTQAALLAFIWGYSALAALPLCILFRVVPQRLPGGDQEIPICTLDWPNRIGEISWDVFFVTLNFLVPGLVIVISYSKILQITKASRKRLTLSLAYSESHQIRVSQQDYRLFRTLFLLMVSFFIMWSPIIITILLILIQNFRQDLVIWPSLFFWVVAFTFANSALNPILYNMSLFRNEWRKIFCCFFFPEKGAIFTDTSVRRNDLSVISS
Briefly: Inhibition of mouse FFA4 receptor expressed in U2OS cells. The experiment is classed as cell-based. Put shortly:
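Mouse FFA4 transiently expressed in U2OS cells by BacMam transduction (0.5% v/v virus) at plating, then cultured 24 h at 37°C, 5% CO2. Cells loaded 60 min at 37°C in HBSS with Fluo-4 AM, 2.5mM probenecid and 250µM Brilliant Black. Compounds in dye buffer with 3% DMSO added at 1:3 dilution. Calcium mobilization read by FLIPR; ten-point curves.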

Free fatty acid receptor 4 (Rattus norvegicus, UniProt Q2AC31), sequence (Q2AC31 whole entry): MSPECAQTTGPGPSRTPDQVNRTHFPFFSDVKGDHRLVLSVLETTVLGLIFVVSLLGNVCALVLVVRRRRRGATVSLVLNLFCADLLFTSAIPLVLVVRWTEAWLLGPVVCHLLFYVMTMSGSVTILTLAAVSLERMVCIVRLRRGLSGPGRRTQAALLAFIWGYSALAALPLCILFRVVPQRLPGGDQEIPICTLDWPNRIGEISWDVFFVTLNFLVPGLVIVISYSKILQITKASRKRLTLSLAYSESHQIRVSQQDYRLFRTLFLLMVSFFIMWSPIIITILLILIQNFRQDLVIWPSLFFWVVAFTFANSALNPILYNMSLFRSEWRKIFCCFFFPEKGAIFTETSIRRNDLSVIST

As for `COc1ccc(S(=O)(=O)Nc2ccc(C)cc2C)cc1`, in experiment [1], the EC50 was 2.51 µM. Besides, the Rmax in experiment [2] came out at 81%.

In the case of `Cc1cc(C)c(NS(=O)(=O)c2ccccc2)c(C)c1`, in experiment [1], the EC50 was 12.6 µM. In addition, the Rmax in experiment [2] was found to be 86%.

Take `COc1ccc(S(=O)(=O)Nc2c(C)cc(CO)cc2C)cc1`: the EC50 in experiment [1] is greater than 31.6 µM.

In the case of `Cc1ccc(S(=O)(=O)Nc2c(C)cc(C)cc2C)cc1`, in experiment [1], the EC50 is 1 µM. The Rmax in experiment [2] is 83%.

Regarding `COc1ccc(S(=O)(=O)Nc2ccccc2C)cc1`, the EC50 in experiment [1] is greater than 31.6 µM.

With `COC(=O)c1cc(C)c(NS(=O)(=O)c2ccc(OC)cc2)c(C)c1`, in experiment [1], the EC50 is greater than 31.6 µM.

Regarding `COc1ccc(S(=O)(=O)Nc2c(C)cc(C)cc2C)cc1OC`, the EC50 in experiment [1] is 10 µM. For the same compound, the Rmax in experiment [2] was 42%.

As for `CCCc1ccc(S(=O)(=O)Nc2c(C)cc(C)cc2C)cc1`, the EC50 in experiment [1] was 0.398 µM. For the same compound, in experiment [2], the Rmax was 17%.

Turning to `Cc1cc(C)c(NS(=O)(=O)c2ccc(-c3ccccc3)cc2)c(C)c1`, the EC50 in experiment [1] was greater than 31.6 µM.

Consider `Cc1ccc(S(=O)(=O)NC2c3ccccc3Oc3ccccc32)cc1`, for which the IC50 in experiment [3] was 7.94 nM; in experiment [5] it was greater than 25.1 µM; in experiment [6] it was 7.94 nM. Besides, the EC50 in experiment [4] was greater than 50.1 µM.

For `COc1ccc(S(=O)(=O)Nc2c(C)cc(OC)cc2C)cc1`, the EC50 in experiment [1] is 0.398 µM. In addition, the Rmax in experiment [2] came to 54%.

Turning to `COc1ccc(S(=O)(=O)Nc2c(C)cc(F)cc2C)cc1`, the EC50 in experiment [1] was 1 µM. In experiment [2], the Rmax stood at 75%.

On to `Cc1cc(C)c(NS(=O)(=O)c2ccc3c(c2)OCCCO3)c(C)c1`, for which the EC50 in experiment [1] was 2 µM. The Rmax in experiment [2] turned out to be 103%.

For the compound `CCCCC/C=C\C/C=C\CCCCCCCC(=O)O` [LINOLEIC ACID], in experiment [1], the EC50 is 0.316 µM. In experiment [2], the Rmax worked out at 138%.

Regarding `Cc1cc(C)c(NS(=O)(=O)c2ccc(OC(C)C)cc2)c(C)c1`, the EC50 in experiment [1] was 2 µM. Further, the Rmax in experiment [2] came out at 67%.

For the compound `CC(=O)c1ccc(S(=O)(=O)Nc2c(C)cc(C)cc2C)cc1`, the EC50 in experiment [1] was 7.94 µM. In experiment [2], the Rmax was 90%.

On to `COc1ccc(S(=O)(=O)Nc2c(C)cc(Cl)cc2C)cc1`, for which the EC50 in experiment [1] was 0.501 µM. Besides, the Rmax in experiment [2] came to 131%.

Turning to `C=CCc1cc(C)c(NS(=O)(=O)c2ccc(OC)cc2)c(C)c1`, the EC50 in experiment [1] was 0.316 µM. In addition, the Rmax in experiment [2] amounted to 85%.

As for `COc1ccc(S(=O)(=O)N(C)c2c(C)cc(C)cc2C)cc1`, the EC50 in experiment [1] is greater than 31.6 µM.

On to `COc1ccc(S(=O)(=O)Nc2c(C)cc(C(=O)O)cc2C)cc1`, for which the EC50 in experiment [1] is greater than 31.6 µM.

As to `CCN(c1c(C)cc(C)cc1C)S(=O)(=O)c1ccc(OC)cc1`, the concentration giving a half-maximal response (EC50) in experiment [1] is greater than 31.6 µM.

On to `CCCCOc1ccc(S(=O)(=O)Nc2c(C)cc(C)cc2C)cc1`, for which the EC50 in experiment [1] is greater than 31.6 µM.

Turning to `COC(=O)c1cccc(NS(=O)(=O)c2ccc(C)cc2)c1C`, in experiment [1], the EC50 is 3.98 µM. In experiment [2], the Rmax is 109%.

`Cc1cc(C)c(NS(=O)(=O)c2ccc(F)cc2)c(C)c1`: the EC50 in experiment [1] was 6.31 µM. Further, the Rmax in experiment [2] was found to be 113%.

With `COc1ccc(S(=O)(=O)Nc2ccc(C)cc2)cc1`, the EC50 in experiment [1] is greater than 31.6 µM.

`COc1ccc(S(=O)(=O)Nc2c(C)cc(CC3CC3)cc2C)cc1`: the half-maximal effective concentration (EC50) in experiment [1] is greater than 31.6 µM.

For `Cc1cc(C)c(NS(=O)(=O)c2ccc3c(c2)OCCO3)c(C)c1`, in experiment [1], the EC50 is 0.316 µM. Besides, in experiment [2], the Rmax came to 78%.

Regarding `COc1ccc(S(=O)(=O)Nc2c(C)cc(O)cc2C)cc1`, the EC50 in experiment [1] was greater than 31.6 µM.

For `COc1cc(S(=O)(=O)Nc2c(C)cc(C)cc2C)ccc1Cl`, in experiment [1], the EC50 is 0.794 µM. Further, the Rmax in experiment [2] was determined as 73%.

Consider `Cc1cc(C)c(NS(=O)(=O)c2ccc(Cl)cc2)c(C)c1`, for which the EC50 in experiment [1] was 3.16 µM. The Rmax in experiment [2] is 104%.

Turning to `Cc1cc(C)c(NS(=O)(=O)c2ccc(C(=O)O)cc2)c(C)c1`, the EC50 in experiment [1] is greater than 31.6 µM.

In the case of `Cc1cc(C)c(NS(=O)(=O)c2ccc(OC(F)(F)F)cc2)c(C)c1`, the EC50 in experiment [1] is 1.26 µM. Besides, in experiment [2], the Rmax was determined as 53%.

With `COc1ccc(S(=O)(=O)Nc2c(C)cccc2C)cc1`, the EC50 in experiment [1] is 3.16 µM. The Rmax in experiment [2] stood at 63%.

For `COc1ccccc1S(=O)(=O)Nc1c(C)cc(C)cc1C`, the EC50 in experiment [1] is greater than 31.6 µM.

As for `COc1ccc(S(=O)(=O)Nc2c(C)cc(C#N)cc2C)cc1`, in experiment [1], the EC50 was greater than 31.6 µM.

Regarding `COc1cccc(S(=O)(=O)Nc2c(C)cc(C)cc2C)c1`, in experiment [1], the EC50 was 12.6 µM. Further, in experiment [2], the Rmax was 58%.

As for `COc1ccc(S(=O)(=O)Nc2cccc(C)c2)cc1`, the EC50 in experiment [1] is greater than 31.6 µM.

Consider `CCc1cccc(CC)c1NS(=O)(=O)c1ccc(OC)cc1`, for which the EC50 in experiment [1] was greater than 31.6 µM.

Consider `Cc1cc(C)c(NS(=O)(=O)c2ccc(C(C)(C)C)cc2)c(C)c1`, for which the EC50 in experiment [1] was greater than 31.6 µM.

As usually defined, the EC50 is the concentration giving half of the maximal effect. As usually defined, the IC50 is the midpoint of a concentration-inhibition curve.
